These molecules were tested on A2780 (assay: In vitro growth inhibitory activity against A2780 human ovarium carcinoma cell line was determined).
Assay type: functional, cell-based
Procedure, shortened: (§1)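 Cell growth inhibition measured in cultured tumour cells by MTT assay. IC50 derived from the growth inhibition.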
Work on CCCCCC/C=C/c1c(OC)cc(=O)oc1C yielded an IC50 of 26.9 µM. With CCCCCC/C=C/c1c(OC)cc(C)oc1=O the IC50 was 30.3 µM.

Each molecule was assayed on Aspergillus niger (assay: Percent growth of Aspergillus niger after 7 days of incubation).
Assay type: functional
Design: concentration or dose not given beside the values
Procedure, shortened: (§2)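 Fungal plate assay: pyrone dissolved in absolute EtOH at 10mg/mL and pipetted 2 cm offset from the centre of the plate containing the organism. EtOH alone served as control. Growth is recorded as percentage of the organism after 72 h and after 7 days of incubation.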
With COc1cc(=O)oc(C)c1-c1ccc(C)cc1 the Growth was >95%. Molecule CCCCCC/C=C/c1c(OC)cc(=O)oc1C has a Growth of 93%. With CCCCCC/C=C/c1c(OC)cc(C)oc1=O the Growth was 95%. Work on CCC/C=C/c1c(OC)cc(=O)oc1C yielded a Growth of 90%. In the case of CCCCC/C=C/c1c(OC)cc(=O)oc1C, the Growth is reported as 95%. Molecule CCCC/C=C/c1cc(C)oc(=O)c1 has a Growth of 95%.

These molecules were tested on Aspergillus niger (assay: Percent growth of Aspergillus niger after 72 hours of incubation).
Assay type: functional
Design: concentration or dose not given beside the values
Procedure, shortened: as §2
COc1cc(=O)oc(C)c1-c1ccc(C)cc1 was tested, and the Growth was >90%. Molecule CCCCCC/C=C/c1c(OC)cc(=O)oc1C has a Growth of 90%. CCCCCC/C=C/c1c(OC)cc(C)oc1=O showed a Growth of 89%. CCC/C=C/c1c(OC)cc(=O)oc1C gave a Growth of 82%. For CCCCC/C=C/c1c(OC)cc(=O)oc1C, the Growth was 82%. Molecule CCCC/C=C/c1cc(C)oc(=O)c1 has a Growth of 92%.

What follows are molecules tested on Bacillus subtilis (assay: Antimicrobial activity against Bacillus subtilis was determined after 96 hours of incubation).
Assay type: functional
Procedure, shortened: (§3)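 Disk diffusion: cellulose disks loaded with test compound and placed on bacterial plates, with an EtOH control disk. Incubation 96 h. Read-out is the radius (mm) of the inhibition zone.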
COc1cc(=O)oc(C)c1-c1ccc(C)cc1 showed an Activity of 8 mm. For CCCCCC/C=C/c1c(OC)cc(=O)oc1C, the Activity was 16 mm. For CCCCCC/C=C/c1c(OC)cc(C)oc1=O, the Activity was 18 mm. CCC/C=C/c1c(OC)cc(=O)oc1C gave an Activity of 16 mm. For CCCCC/C=C/c1c(OC)cc(=O)oc1C, the Activity was 19 mm. For CCCC/C=C/c1cc(C)oc(=O)c1, the Activity was 18 mm.

What follows are molecules tested on Botrytis cinerea (assay: Percent growth of Botrytis cinerea after 7 days of incubation).
Assay type: functional
Design: concentration or dose not given beside the values
Procedure, shortened: as §2
Molecule COc1cc(=O)oc(C)c1-c1ccc(C)cc1 has a Growth of 100%. CCCCCC/C=C/c1c(OC)cc(=O)oc1C gave a Growth of 94%. Molecule CCCCCC/C=C/c1c(OC)cc(C)oc1=O has a Growth of 100%. Molecule CCC/C=C/c1c(OC)cc(=O)oc1C has a Growth of 100%. CCCCC/C=C/c1c(OC)cc(=O)oc1C gave a Growth of 100%. In the case of CCCC/C=C/c1cc(C)oc(=O)c1, the Growth is reported as 100%.

The molecules below were run on Botrytis cinerea (assay: Percent growth of Botrytis cinerea after 72 hours of incubation).
Assay type: functional
Design: concentration or dose not given beside the values
Procedure, shortened: as §2
COc1cc(=O)oc(C)c1-c1ccc(C)cc1 showed a Growth of 49%. CCCCCC/C=C/c1c(OC)cc(=O)oc1C was tested, and the Growth was 29%. CCCCCC/C=C/c1c(OC)cc(C)oc1=O gave a Growth of 60%. For CCC/C=C/c1c(OC)cc(=O)oc1C, the Growth was 39%. Molecule CCCCC/C=C/c1c(OC)cc(=O)oc1C has a Growth of 12%. CCCC/C=C/c1cc(C)oc(=O)c1 showed a Growth of 44%.

What follows are molecules tested on Candida albicans (assay: Antimicrobial activity against Candida albicans was determined after 48 hours of incubation).
Assay type: functional
Procedure, shortened: (§4)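 Disk diffusion on yeast plates: cellulose disks carrying test compound, with an EtOH control. Incubation 48 h. The inhibition zone radius is recorded in mm.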
Molecule COc1cc(=O)oc(C)c1-c1ccc(C)cc1 has an Activity of 0 mm. CCCCCC/C=C/c1c(OC)cc(=O)oc1C gave an Activity of 18 mm. CCCCCC/C=C/c1c(OC)cc(C)oc1=O gave an Activity of 0 mm. In the case of CCC/C=C/c1c(OC)cc(=O)oc1C, the Activity is reported as 11 mm. With CCCCC/C=C/c1c(OC)cc(=O)oc1C the Activity was 12 mm. CCCC/C=C/c1cc(C)oc(=O)c1 gave an Activity of 24 mm.

The molecules below were run on Fusarium oxysporum (assay: Percent growth of Fusarium oxysporum after 7 days of incubation).
Assay type: functional
Design: concentration or dose not given beside the values
Procedure, shortened: as §2
With COc1cc(=O)oc(C)c1-c1ccc(C)cc1 the Growth was 54%. In the case of CCCCCC/C=C/c1c(OC)cc(=O)oc1C, the Growth is reported as 46%. For CCCCCC/C=C/c1c(OC)cc(C)oc1=O, the Growth was 60%. For CCC/C=C/c1c(OC)cc(=O)oc1C, the Growth was 35%. CCCCC/C=C/c1c(OC)cc(=O)oc1C gave a Growth of 24%. For CCCC/C=C/c1cc(C)oc(=O)c1, the Growth was 25%.

These molecules were tested on Fusarium oxysporum (assay: Percent growth of Fusarium oxysporum after 72 hours of incubation).
Assay type: functional
Design: concentration or dose not given beside the values
Procedure, shortened: as §2
Work on COc1cc(=O)oc(C)c1-c1ccc(C)cc1 yielded a Growth of 10%. Molecule CCCCCC/C=C/c1c(OC)cc(=O)oc1C has a Growth of 10%. For CCCCCC/C=C/c1c(OC)cc(C)oc1=O, the Growth was 11%. CCC/C=C/c1c(OC)cc(=O)oc1C showed a Growth of 8%. Work on CCCCC/C=C/c1c(OC)cc(=O)oc1C yielded a Growth of 7%. CCCC/C=C/c1cc(C)oc(=O)c1 showed a Growth of 2%.

The molecules below were run on Escherichia coli (assay: Antimicrobial activity against Escherichia coli was determined after 96 hours of incubation).
Assay type: functional
Procedure, shortened: as §3
Molecule COc1cc(=O)oc(C)c1-c1ccc(C)cc1 has an Activity of 6 mm. With CCCCCC/C=C/c1c(OC)cc(=O)oc1C the Activity was 14 mm. CCCCCC/C=C/c1c(OC)cc(C)oc1=O showed an Activity of 0 mm. In the case of CCC/C=C/c1c(OC)cc(=O)oc1C, the Activity is reported as 17 mm. CCCCC/C=C/c1c(OC)cc(=O)oc1C was tested, and the Activity was 20 mm. Work on CCCC/C=C/c1cc(C)oc(=O)c1 yielded an Activity of 18 mm.

What follows are molecules tested on K562 (assay: In vitro growth inhibitory activity against K562 human chronic myelogenous leukemia cell line was determined).
Assay type: functional, cell-based
Procedure, shortened: as §1
CCCCCC/C=C/c1c(OC)cc(=O)oc1C gave an IC50 of 33.3 µM. In the case of CCCCCC/C=C/c1c(OC)cc(C)oc1=O, the IC50 is reported as 30.1 µM.

Each molecule was assayed on Globisporangium mamillatum (assay: Percent growth of Pythium mammillatum after 7 days of incubation).
Assay type: functional
Design: concentration or dose not given beside the values
Procedure, shortened: as §2
CCCCCC/C=C/c1c(OC)cc(C)oc1=O was tested, and the Growth was 100%. Work on CCCCC/C=C/c1c(OC)cc(=O)oc1C yielded a Growth of 94%. Molecule CCCC/C=C/c1cc(C)oc(=O)c1 has a Growth of 100%.

Each molecule was assayed on Globisporangium mamillatum (assay: Percent growth of Pythium mammillatum after 7 days of incubation; NT=Not tested).
Assay type: functional
Procedure, shortened: as §2
COc1cc(=O)oc(C)c1-c1ccc(C)cc1 gave a Growth of 100%. CCCCCC/C=C/c1c(OC)cc(=O)oc1C showed a Growth of 90%. With CCC/C=C/c1c(OC)cc(=O)oc1C the Growth was 100%.

These molecules were tested on Globisporangium mamillatum (assay: Percent growth of Pythium mammillatum after 72 hours of incubation).
Assay type: functional
Design: concentration or dose not given beside the values
Procedure, shortened: as §2
CCCCCC/C=C/c1c(OC)cc(=O)oc1C was tested, and the Growth was 22%. With CCCCCC/C=C/c1c(OC)cc(C)oc1=O the Growth was 25%. CCC/C=C/c1c(OC)cc(=O)oc1C showed a Growth of 43%. Molecule CCCCC/C=C/c1c(OC)cc(=O)oc1C has a Growth of 24%. For CCCC/C=C/c1cc(C)oc(=O)c1, the Growth was 30%.

The molecules below were run on Globisporangium ultimum (assay: Percent growth of Pythium ultimum after 7 days of incubation).
Assay type: functional
Design: concentration or dose not given beside the values
Procedure, shortened: as §2
With CCCCCC/C=C/c1c(OC)cc(=O)oc1C the Growth was 100%. CCCCCC/C=C/c1c(OC)cc(C)oc1=O was tested, and the Growth was 100%. With CCC/C=C/c1c(OC)cc(=O)oc1C the Growth was 100%. Molecule CCCCC/C=C/c1c(OC)cc(=O)oc1C has a Growth of 100%. Work on CCCC/C=C/c1cc(C)oc(=O)c1 yielded a Growth of 100%.

These molecules were tested on Globisporangium ultimum (assay: Percent growth of Pythium ultimum after 72 hours of incubation).
Assay type: functional
Design: concentration or dose not given beside the values
Procedure, shortened: as §2
CCCCCC/C=C/c1c(OC)cc(=O)oc1C showed a Growth of 100%. Work on CCCCCC/C=C/c1c(OC)cc(C)oc1=O yielded a Growth of 100%. Molecule CCC/C=C/c1c(OC)cc(=O)oc1C has a Growth of 100%. CCCCC/C=C/c1c(OC)cc(=O)oc1C gave a Growth of 100%. With CCCC/C=C/c1cc(C)oc(=O)c1 the Growth was 96%.

These molecules were tested on Schizosaccharomyces pombe (assay: Antimicrobial activity against Schizosaccharomyces pombe was determined after 48 hours of incubation).
Assay type: functional
Procedure, shortened: as §4
Molecule COc1cc(=O)oc(C)c1-c1ccc(C)cc1 has an Activity of 20 mm. With CCCCCC/C=C/c1c(OC)cc(=O)oc1C the Activity was 22 mm. CCCCCC/C=C/c1c(OC)cc(C)oc1=O gave an Activity of 0 mm. In the case of CCC/C=C/c1c(OC)cc(=O)oc1C, the Activity is reported as 20 mm. Work on CCCCC/C=C/c1c(OC)cc(=O)oc1C yielded an Activity of 26 mm. CCCC/C=C/c1cc(C)oc(=O)c1 showed an Activity of 40 mm.

The molecules below were run on Saccharomyces cerevisiae (assay: Antimicrobial activity against Saccharomyces cerevisiae was determined after 48 hours of incubation).
Assay type: functional
Procedure, shortened: as §4
In the case of COc1cc(=O)oc(C)c1-c1ccc(C)cc1, the Activity is reported as 0 mm. CCCCCC/C=C/c1c(OC)cc(=O)oc1C showed an Activity of 0 mm. CCCCCC/C=C/c1c(OC)cc(C)oc1=O showed an Activity of 0 mm. With CCC/C=C/c1c(OC)cc(=O)oc1C the Activity was 10 mm. CCCCC/C=C/c1c(OC)cc(=O)oc1C showed an Activity of 12 mm. With CCCC/C=C/c1cc(C)oc(=O)c1 the Activity was 0 mm.

These molecules were tested on Thanatephorus cucumeris (assay: Percent growth of Rhizoctonia solani after 7 days of incubation).
Assay type: functional
Design: concentration or dose not given beside the values
Procedure, shortened: as §2
With COc1cc(=O)oc(C)c1-c1ccc(C)cc1 the Growth was 100%. With CCCCCC/C=C/c1c(OC)cc(=O)oc1C the Growth was 100%. For CCCCCC/C=C/c1c(OC)cc(C)oc1=O, the Growth was 100%. For CCC/C=C/c1c(OC)cc(=O)oc1C, the Growth was 100%. Molecule CCCCC/C=C/c1c(OC)cc(=O)oc1C has a Growth of 100%. For CCCC/C=C/c1cc(C)oc(=O)c1, the Growth was 100%.

What follows are molecules tested on Thanatephorus cucumeris (assay: Percent growth of Rhizoctonia solani after 72 hours of incubation).
Assay type: functional
Design: concentration or dose not given beside the values
Procedure, shortened: as §2
COc1cc(=O)oc(C)c1-c1ccc(C)cc1 gave a Growth of 61%. With CCCCCC/C=C/c1c(OC)cc(=O)oc1C the Growth was 40%. For CCCCCC/C=C/c1c(OC)cc(C)oc1=O, the Growth was 53%. In the case of CCC/C=C/c1c(OC)cc(=O)oc1C, the Growth is reported as 50%. With CCCCC/C=C/c1c(OC)cc(=O)oc1C the Growth was 33%. For CCCC/C=C/c1cc(C)oc(=O)c1, the Growth was 36%.

The molecules below were run on Staphylococcus aureus (assay: Antimicrobial activity against Staphylococcus aureus was determined after 96 hours of incubation).
Assay type: functional
Procedure, shortened: as §3
With COc1cc(=O)oc(C)c1-c1ccc(C)cc1 the Activity was 0 mm. With CCCCCC/C=C/c1c(OC)cc(=O)oc1C the Activity was 16 mm. CCCCCC/C=C/c1c(OC)cc(C)oc1=O showed an Activity of 0 mm. Molecule CCC/C=C/c1c(OC)cc(=O)oc1C has an Activity of 0 mm. With CCCCC/C=C/c1c(OC)cc(=O)oc1C the Activity was 16 mm. CCCC/C=C/c1cc(C)oc(=O)c1 showed an Activity of 0 mm.

— ChEMBL document CHEMBL1136151, “Suzuki cross-coupling approaches to the synthesis of bioactive 3-substituted and 5-substituted-4-methoxy-6-methyl-2-pyrones” (Bioorg Med Chem Lett, 2003)
